In ChEMBL document CHEMBL3045217, “Factors affecting the synergy of thiabendazole, sodium bicarbonate, and heat to control postharvest green mold of citrus fruit” (J Agric Food Chem, 2008):

Legend:
Penicillium digitatum [1] = assay: Fungicidal activity against Penicillium digitatum infected Valenica oranges assessed as fruit weight loss at 600 mg/L treated for 1 min at 20 degC postharvest at 20 hr after fungal conidial inoculation measured after 14 days of storage at 17 degC (water Rvb = 5.62%); assay type: functional
Penicillium digitatum [2] = assay: Fungicidal activity against Penicillium digitatum infected Valenica oranges assessed as fruit weight loss at 200 mg/L treated for 1 min at 50 degC postharvest at 20 hr after fungal conidial inoculation measured after 7 days of storage at 17 degC (water Rvb = 3.23%); assay type: functional
Penicillium digitatum [3] = assay: Fungicidal activity against Penicillium digitatum infected Valenica oranges assessed as fruit weight loss at 400 mg/L treated for 1 min at 40 degC postharvest at 20 hr after fungal conidial inoculation measured after 7 days of storage at 17 degC in presence of 0.5% SBC (water Rvb = 4.07%); assay type: functional
Penicillium digitatum [4] = assay: (§1) Fungicidal activity against TBZ-resistant Penicillium digitatum infected Valencia oranges assessed as postharvest green mold incidence at 400 mg/L treated for 1 min at 40 degC at 20 hr after fungal conidial inoculation measured after 7 days of storage at 20 degC in presence of 0.5% SBC (water Rvb = 81.7%); assay type: functional
Penicillium digitatum [5] = assay: Fungicidal activity against TBZ-resistant Penicillium digitatum infected Valencia oranges assessed as postharvest green mold incidence at 400 mg/L treated for 1 min at 40 degC at 20 hr after fungal conidial inoculation measured after 7 days of storage at 20 degC (water Rvb = 90.0%); assay type: functional
Penicillium digitatum [6] = assay: Fungicidal activity against Penicillium digitatum infected Valenica oranges assessed as fruit weight loss at 400 mg/L treated for 1 min at 40 degC postharvest at 20 hr after fungal conidial inoculation measured after 21 days of storage at 17 degC in presence of 2% SBC (water Rvb = 13.47%); assay type: functional
Penicillium digitatum [7] = assay: Fungicidal activity against TBZ-sensitive Penicillium digitatum infected Nova mandarins assessed as postharvest green mold incidence at 600 mg/L treated for 1 min at 20 degC at 20 hr after fungal conidial inoculation measured after 5 days of storage at 20 degC (water Rvb = 100%); assay type: functional
How it was run: (§2)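 Fruit were surface-disinfected in 1 g/L hypochlorite for 30 s, rinsed, dried, then wounded twice equatorially (2 mm × 2 mm rod). Inoculation was a 1 min dip in P. digitatum conidia, 1 × 10^5 conidia/mL final. Fruit were held 20 h at 20 °C and 90% RH, dipped 1 min (SBC wt/vol), and air-dried. Storage was 20 °C, 90% RH. Decay incidence (% fruit with lesions) was scored at 5 d for mandarins and 7 d for oranges. Three replicates of 40 fruit were used; arcsin-transformed data were compared by LSD, p ≤ 0.05.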

Fruit [8] = assay: Drug residues in Citrus sinensis cvs. Valencia late (Valencia oranges) at 600 mg/L treated for 1 min at 20 degC postharvest measured after 20 days of storage at 17 degC in presence of 2% SBC by GC analysis; assay type: ADME
How it was run: (§3)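 'Valencia' oranges were dipped 1 min in TBZ at 600 mg/L (20 °C, ±0.5, 1 or 2% wt/vol SBC), 400 mg/L (40 °C, ±SBC) or 200 mg/L (50 °C, alone), then air-dried. They were sampled at 0, 10 and 20 days at 17 °C. Peel of five fruit was frozen, and 5 g of homogenate was extracted with ethyl acetate/hexane (1/1) plus NaCl. The extract was dried under N2, taken up in acetone and analysed by GC. Results are mg/kg on a whole-fruit basis.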

Fruit [9] = assay: Drug residues in Citrus sinensis cvs. Valencia late (Valencia oranges) at 600 mg/L treated for 1 min at 20 degC postharvest measured after 20 days of storage at 17 degC in presence of 1% SBC by GC analysis; assay type: ADME; how it was run: as §3
Fruit [10] = assay: Drug residues in Citrus sinensis cvs. Valencia late (Valencia oranges) at 400 mg/L treated for 1 min at 40 degC postharvest measured after 10 days of storage at 17 degC in presence of 2% SBC by GC analysis; assay type: ADME; how it was run: as §3
Fruit [11] = assay: Total drug residues in Citrus sinensis cvs. Salustiana (Salustiana oranges) fruit at 600 mg/L treated for 3 min at 50 degC postharvest measured after overnight incubation at 17 degC by GC analysis; assay type: ADME; conditions: 0.05 h
How it was run: (§4)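 'Salustiana' oranges were water-washed, dried, dipped, then dried overnight at 17 °C in the dark. Unextracted fruit were used for total residues. Peel from five oranges was frozen at -18 °C. 5 g homogenized peel was extracted with 10 mL ethyl acetate/hexane (1/1) plus 2 g NaCl, shaken 30 min, then 1 mL of organic layer was dried under N2, redissolved in acetone, and run by GC without cleanup. Results are on a whole-fruit basis.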

Fruit [12] = assay: Total drug residues in Citrus sinensis cvs. Salustiana (Salustiana oranges) fruit at 600 mg/L treated for 1 min at 20 degC postharvest measured after overnight incubation at 17 degC by GC analysis; assay type: ADME; how it was run: as §4
Fruit [13] = assay: Drug residues in Citrus sinensis cvs. Valencia late (Valencia oranges) at 400 mg/L treated for 1 min at 40 degC postharvest measured after 10 days of storage at 17 degC by GC analysis; assay type: ADME; how it was run: as §3
Fruit [14] = assay: Drug residues in Citrus sinensis cvs. Valencia late (Valencia oranges) at 200 mg/L treated for 1 min at 50 degC postharvest measured immediately post-drug treatment by GC analysis; assay type: ADME; how it was run: as §3
Fruit [15] = assay: Drug residues in Citrus sinensis cvs. Valencia late (Valencia oranges) at 400 mg/L treated for 1 min at 40 degC postharvest measured immediately post-drug treatment in presence of 2% SBC by GC analysis; assay type: ADME; how it was run: as §3
Penicillium digitatum [16] = assay: as §1, with “TBZ-sensitive” for “TBZ-resistant”, “600” for “400”, “20” for “40”, “1%” for “0.5%”, “30.8%)” for “81.7%)”; assay type: functional; how it was run: as §2
Inner fruit [17] = assay: Drug residues in Citrus sinensis cvs. Salustiana (Salustiana oranges) inner fruit at 600 mg/L treated for 3 min at 50 degC postharvest measured after overnight incubation at 17 degC by GC analysis; assay type: ADME; conditions: 0.05 h
How it was run: (§5)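 'Salustiana' oranges were washed with water and air-dried. They were dipped 1 or 3 min in TBZ 600 mg/L at 20 or 50 °C, or 1 min in TBZ 600 mg/L plus 2% SBC at 20 °C, then dried overnight at 17 °C in the dark. Surface residue was taken by water extraction and wax residue by chloroform extraction. Inner residue was measured in fruit after both extractions. Extracts were dried under N2, taken up in acetone and analysed by GC. Values are mg/kg on a whole-fruit basis.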

Inner fruit [18] = assay: Drug residues in Citrus sinensis cvs. Salustiana (Salustiana oranges) inner fruit at 600 mg/L treated for 1 min at 50 degC postharvest measured after overnight incubation at 17 degC by GC analysis; assay type: ADME; how it was run: as §5
Inner fruit [19] = assay: Drug residues in Citrus sinensis cvs. Salustiana (Salustiana oranges) inner fruit at 600 mg/L treated for 3 min at 20 degC postharvest measured after overnight incubation at 17 degC by GC analysis; assay type: ADME; conditions: 0.05 h; how it was run: as §5
Cuticular wax = assay: Drug residues in Citrus sinensis cvs. Salustiana (Salustiana oranges) cuticular wax at 600 mg/L treated for 3 min at 50 degC postharvest measured after overnight incubation at 17 degC by GC analysis; assay type: ADME; conditions: 0.05 h; how it was run: as §5
Fruit surface = assay: Drug residues on Citrus sinensis cvs. Salustiana (Salustiana oranges) fruit surface at 600 mg/L treated for 1 min at 20 degC postharvest measured after overnight incubation at 17 degC by GC analysis; assay type: ADME; how it was run: as §5

For `c1ccc2[nH]c(-c3cscn3)nc2c1` [THIABENDAZOLE], the Activity (Penicillium digitatum [1]) was 6.33%, the Activity (Penicillium digitatum [2]) was 2.98% and the Activity (Penicillium digitatum [3]) was 4.23%. The Activity (Penicillium digitatum [4]) was 14.2%, the Activity (Penicillium digitatum [5]) was 55.8% and the Activity (Penicillium digitatum [6]) was 13.98%. The Activity (Penicillium digitatum [7]) was 0%, the Drug uptake (Fruit [8]) was 1.38 mg/kg and the Drug uptake (Fruit [9]) was 1.4 mg/kg. For the same molecule, the Drug uptake (Fruit [10]) was 0.65 mg/kg, the Drug uptake (Fruit [11]) was 1.6 mg/kg and the Drug uptake (Fruit [12]) was 1.04 mg/kg. The Drug uptake (Fruit [13]) was 0.89 mg/kg, the Drug uptake (Fruit [14]) was 0.45 mg/kg and the Drug uptake (Fruit [15]) was 0.74 mg/kg. It also gave an Activity (Penicillium digitatum [16]) of 9.2%, a Drug uptake (Inner fruit [17]) of 0.4 mg/kg and a Drug uptake (Inner fruit [18]) of 0.17 mg/kg. The Drug uptake (Inner fruit [19]) was 0.13 mg/kg, the Drug uptake (Cuticular wax) was 0.48 mg/kg and the Drug uptake (Fruit surface) was 0.68 mg/kg.
